Measurements as given in ChEMBL document CHEMBL2157878, “In vitro cellular uptake and dimerization of signal transducer and activator of transcription-3 (STAT3) identify the photosensitizing and imaging-potential of isomeric photosensitizers derived from chlorophyll-a and bacteriochlorophyll-a” (J Med Chem, 2011).

Key:
[1] = test system: Mus musculus; assay: Drug uptake in mouse Colon 26 cells xenografted iv dosed BALB/c mouse after 48 hrs by PET imaging; format: ADME, organism-based; settings: in vivo
In short: (§1)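 Colon26 tumors grown subcutaneously in BALB/c mice. ¹²⁴I-labeled photosensitizer given into the tail vein at 52–122 μCi. Under isoflurane/oxygen anesthesia, animals were scanned prone on a microPET for 30 min at 24, 48 and 72 h post-injection. Tumor uptake was estimated by region-of-interest calculations.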

[2] = test system: Mus musculus; assay: Drug uptake in mouse Colon 26 cells xenografted iv dosed BALB/c mouse after 72 hrs by PET imaging; format: ADME, organism-based; settings: in vivo; in short: as §1
[3] = test system: Mus musculus; assay: Drug uptake in mouse Colon 26 cells xenografted iv dosed BALB/c mouse after 24 hrs by PET imaging; format: ADME, organism-based; settings: in vivo; in short: as §1
[4] = test system: Lung; assay: Drug uptake in BALB/c mouse lungs xenografted with mouse Colon 26 cells at 100 uCi administered parenterally after 48 hrs by PET analysis; format: ADME, tissue-based; settings: in vivo, other
In short: (§2)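 ¹²⁴I-labelled PS given by tail vein to BALB/c mice bearing Colon26 tumours (100 μCi per figure legend). Three mice per time point killed at 24, 48 and 72 h. Tumour, organs and blood weighed and counted in a γ-well counter. Uptake expressed as %ID/g.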

[5] = test system: Muscle tissue; assay: Drug uptake in BALB/c mouse muscle xenografted with mouse Colon 26 cells at 100 uCi administered parenterally after 48 hrs by PET analysis; format: ADME, tissue-based; settings: in vivo, other; in short: as §2
[6] = test system: Stomach; assay: Drug uptake in BALB/c mouse stomach xenografted with mouse Colon 26 cells at 100 uCi administered parenterally after 24 hrs by PET analysis; format: ADME, tissue-based; settings: in vivo, other; in short: as §2
[7] = test system: Heart; assay: Drug uptake in BALB/c mouse heart xenografted with mouse Colon 26 cells at 100 uCi administered parenterally after 48 hrs by PET analysis; format: ADME, tissue-based; settings: in vivo, other; in short: as §2
[8] = Drug uptake in mouse Colon 26 cells implanted subcutaneously in BALB/c mouse tumor at 100 uCi administered parenterally after 48 hrs by gamma counting; format: ADME, Neoplasm; settings: in vivo, sc; in short: as §2
[9] = test system: Blood; assay: Drug uptake in BALB/c mouse blood xenografted with mouse Colon 26 cells at 100 uCi administered parenterally after 72 hrs by PET analysis; format: ADME, tissue-based; settings: in vivo, other; in short: as §2
[10] = test system: Spleen; assay: Drug uptake in BALB/c mouse spleen xenografted with mouse Colon 26 cells at 100 uCi administered parenterally after 24 hrs by PET analysis; format: ADME, tissue-based; settings: in vivo, other; in short: as §2
[11] = test system: Kidney; assay: Drug uptake in BALB/c mouse kidney xenografted with mouse Colon 26 cells at 100 uCi administered parenterally after 72 hrs by PET analysis; format: ADME, tissue-based; settings: in vivo, other; in short: as §2
[12] = test system: Intestine; assay: Drug uptake in parenterally dosed BALB/c mouse intestine xenografted with mouse Colon 26 cells after 72 hrs by PET analysis; format: ADME, organism-based; settings: in vivo, other
In short: (§3)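 Tumor-bearing BALB/c mice (Colon26, subcutaneous) received ¹²⁴I-labeled photosensitizer via the tail vein at 15–50 μCi. Three mice per time point were sacrificed at 24, 48 and 72 h. Organs were removed, weighed and counted in a γ-well counter. Uptake was expressed as %ID/g tissue.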

[13] = test system: Stomach; assay: Drug uptake in BALB/c mouse stomach xenografted with mouse Colon 26 cells at 100 uCi administered parenterally after 72 hrs by PET analysis; format: ADME, tissue-based; settings: in vivo; in short: as §2
[14] = test system: Blood; assay: Drug uptake in BALB/c mouse blood xenografted with mouse Colon 26 cells at 100 uCi administered parenterally after 48 hrs by PET analysis; format: ADME, tissue-based; settings: in vivo, other; in short: as §2
[15] = Drug uptake in BALB/c mouse gut xenografted with mouse Colon 26 cells at 100 uCi administered parenterally after 48 hrs by PET analysis; format: ADME, cell-based; settings: in vivo, other; in short: as §2
[16] = test system: Blood; assay: Drug uptake in BALB/c mouse blood xenografted with mouse Colon 26 cells at 100 uCi administered parenterally after 24 hrs by PET analysis; format: ADME, tissue-based; settings: in vivo, other; in short: as §2
[17] = test system: Kidney; assay: Drug uptake in BALB/c mouse kidney xenografted with mouse Colon 26 cells at 100 uCi administered parenterally after 48 hrs by PET analysis; format: ADME, tissue-based; settings: in vivo, other; in short: as §2
[18] = test system: Kidney; assay: Drug uptake in BALB/c mouse kidney xenografted with mouse Colon 26 cells at 100 uCi administered parenterally after 24 hrs by PET analysis; format: ADME, tissue-based; settings: in vivo, other; in short: as §2
[19] = test system: Liver; assay: Drug uptake in BALB/c mouse liver xenografted with mouse Colon 26 cells at 100 uCi administered parenterally after 24 hrs by PET analysis; format: ADME, tissue-based; settings: in vivo, other; in short: as §2
[20] = Drug uptake in mouse Colon 26 cells implanted subcutaneously in BALB/c mouse tumor at 100 uCi administered parenterally after 72 hrs by gamma counting; format: ADME, Neoplasm; settings: in vivo, sc; in short: as §2
[21] = test system: Stomach; assay: Drug uptake in BALB/c mouse stomach xenografted with mouse Colon 26 cells at 100 uCi administered parenterally after 48 hrs by PET analysis; format: ADME, tissue-based; settings: in vivo, other; in short: as §2
[22] = test system: Spleen; assay: Drug uptake in BALB/c mouse spleen xenografted with mouse Colon 26 cells at 100 uCi administered parenterally after 72 hrs by PET analysis; format: ADME, tissue-based; settings: in vivo, other; in short: as §2
[23] = test system: Liver; assay: Drug uptake in BALB/c mouse liver xenografted with mouse Colon 26 cells at 100 uCi administered parenterally after 72 hrs by PET analysis; format: ADME, tissue-based; settings: in vivo, other; in short: as §2
[24] = Drug uptake in mouse Colon 26 cells implanted BALB/c mouse tumor at 100 uCi administered parenterally after 24 hrs by gamma counting; format: ADME, Neoplasm; settings: in vivo, other; in short: as §2
[25] = Drug uptake in BALB/c mouse gut xenografted with mouse Colon 26 cells at 100 uCi administered parenterally after 24 hrs by PET analysis; format: ADME, cell-based; settings: in vivo, other
[26] = test system: Lung; assay: Drug uptake in BALB/c mouse lungs xenografted with mouse Colon 26 cells at 100 uCi administered parenterally after 24 hrs by PET analysis; format: ADME, tissue-based; settings: in vivo, other; in short: as §2
[27] = test system: Liver; assay: Drug uptake in BALB/c mouse liver xenografted with mouse Colon 26 cells at 100 uCi administered parenterally after 48 hrs […]; format: ADME, tissue-based; settings: in vivo; in short: as §2
[28] = test system: Spleen; assay: Drug uptake in BALB/c mouse spleen xenografted with mouse Colon 26 cells at 100 uCi administered parenterally after 48 hrs by PET analysis; format: ADME, tissue-based; settings: in vivo; in short: as §2
[29] = test system: Liver; assay: Drug uptake in parenterally dosed BALB/c mouse liver xenografted with mouse Colon 26 cells after 72 hrs by PET analysis; format: ADME, organism-based; settings: in vivo; in short: as §3
[30] = test system: Heart; assay: Drug uptake in BALB/c mouse heart xenografted with mouse Colon 26 cells at 100 uCi administered parenterally after 24 hrs by PET analysis; format: ADME, tissue-based; settings: in vivo, other; in short: as §2
[31] = test system: Muscle tissue; assay: Drug uptake in BALB/c mouse muscle xenografted with mouse Colon 26 cells at 100 uCi administered parenterally after 24 hrs by PET analysis; format: ADME, tissue-based; settings: in vivo, other; in short: as §2
[32] = test system: Spleen; assay: Drug uptake in parenterally dosed BALB/c mouse spleen xenografted with mouse Colon 26 cells after 72 hrs by PET analysis; format: ADME, organism-based; settings: in vivo; in short: as §3
[33] = test system: Lung; assay: Drug uptake in BALB/c mouse lungs xenografted with mouse Colon 26 cells at 100 uCi administered parenterally after 72 hrs by PET analysis; format: ADME, tissue-based; settings: in vivo, other; in short: as §2
[34] = test system: Muscle tissue; assay: Drug uptake in BALB/c mouse muscle xenografted with mouse Colon 26 cells at 100 uCi administered parenterally after 72 hrs by PET analysis; format: ADME, tissue-based; settings: in vivo, other; in short: as §2
[35] = Drug uptake in BALB/c mouse gut xenografted with mouse Colon 26 cells at 100 uCi administered parenterally after 72 hrs by PET analysis; format: ADME, cell-based; settings: in vivo, other; in short: as §2
[36] = test system: Heart; assay: Drug uptake in BALB/c mouse heart xenografted with mouse Colon 26 cells at 100 uCi administered parenterally after 72 hrs by PET analysis; format: ADME, tissue-based; settings: in vivo, other; in short: as §2

Measured: Drug uptake

CC[C@H]1c2cc3[nH]c4c(c5nc(cc6[nH]c(cc(n2)[C@@H]1C)c(C(C)OCc1cccc([124I])c1)c6C)C(C)=C5CCC(=O)OC)CC(=O)c4c3C (stereo partly drawn)
Active: [1] | [2] | [3]

CCC1=C(C)c2cc3[nH]c(cc4nc(c5c6[nH]c(cc1n2)c(C)c6C(=O)C5)C(CCC(=O)O)[C@@H]4C)c(C)c3C(C)OCc1cccc([124I])c1 (stereo partly drawn)
Active: [4] | [5] | [6] | [7] | [8] | [9] | [10] | [1] | [11] | [12] | [13] | [14] | [15] | [16] | [17] | [18] | [19] | [20] | [21] | [22] | [23] | [24] | [25] | [26] | [2] | [27] | [28] | [29] | [30] | [31] | [32] | [33] | [3] | [34] | [35] | [36]

CCC1=C(C)c2cc3[nH]c(cc4nc(c5c6[nH]c(cc1n2)c(C)c6C(=O)C5)C(CCC(=O)OC)[C@@H]4C)c(C)c3C(C)OCc1cccc([124I])c1 (stereo partly drawn)
Active: [4] | [5] | [6] | [7] | [8] | [9] | [10] | [1] | [11] | [13] | [14] | [15] | [16] | [17] | [18] | [19] | [20] | [21] | [22] | [23] | [24] | [25] | [26] | [2] | [27] | [28] | [30] | [31] | [33] | [3] | [34] | [35] | [36]

CC[C@H]1c2cc3[nH]c4c(c5nc(cc6[nH]c(cc(n2)[C@@H]1C)c(C(C)OCc1cccc([124I])c1)c6C)C(C)=C5CCC(=O)O)CC(=O)c4c3C (stereo partly drawn)
Active: [1] | [12] | [2] | [29] | [32] | [3]
